# Laboratory results from ChEMBL document CHEMBL2146441, “2,6-Disubstituted imidazo[2,1-b][1,3,4]thiadiazoles: search for anticancer agents” (2012).
# Legend:
# Type in all cases: functional
# NCI-H460 [1] = test: Cytotoxicity against human NCI-H460 cells assessed as cell growth at 10^-4 M after 48 hrs by SRB assay; settings: NCI-H460, 48 h, read-out: Activity
# A498 = test: Cytotoxicity against human A498 cells assessed as cell growth at 10^-4 M after 48 hrs by SRB assay; settings: A498, 48 h, read-out: Activity
# Method in brief: (§1)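 NCI-60 screen: lines kept in RPMI 1640 with 5% FBS, seeded at 5000–40,000 cells/well by doubling time, preincubated 24 h at 37 °C in 5% CO2. Time-zero plates TCA-fixed at drug addition. DMSO stocks diluted in medium, 48 h exposure. Fixation in cold TCA (final 10% adherent, 16% suspension), 0.4% SRB stain, solubilised in 10 mM Tris base, A515. Percent growth computed against control and time-zero.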
# KM12 = test: Cytotoxicity against human KM12 cells assessed as cell growth at 10^-5 M after 48 hrs by SRB assay; settings: KM12, 48 h, read-out: Activity
# COLO = test: Growth inhibition of human COLO […] cells after 48 hrs by SRB assay
# Method in brief: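 Same 48 h NCI-60 five-dose SRB protocol. Adherent lines were fixed with cold TCA at 10% final; suspension lines such as CCRF-CEM were fixed with 16% final TCA. Stain was 0.4% SRB in 1% acetic acid for 10 min, solubilized in 10 mM Tris base and read at 515 nm. GI50 came from log concentration–growth curves, solving [(Ti−Tz)/(C−Tz)]×100 = 50.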
# SK-OV-3 = test: Cytotoxicity against human SKOV3 cells assessed as cell growth at 10^-8 M after 48 hrs by SRB assay; settings: SK-OV-3, 48 h, read-out: Activity
# SNB-75 = test: Cytotoxicity against human SNB75 cells assessed as cell growth at 10^-6 M after 48 hrs by SRB assay; settings: SNB-75, 48 h, read-out: Activity
# LOX IMVI = test: Cytotoxicity against human LOXIMVI cells assessed as cell growth at 10^-5 M after 48 hrs by SRB assay; settings: read-out: Activity
# HCT-15 [2] = test: Growth inhibition of human HCT15 cells after 48 hrs by SRB assay; settings: HCT-15, 48 h; for CC50: read-out: LC50 (the source's name)
# Method in brief: (§2)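 Adherent NCI-60 lines grown in RPMI 1640 with 5% FBS, seeded at 5000–40,000 cells/well, and preincubated 24 h at 37 °C, 5% CO2. Compound, stocked in DMSO, given either once at 10^-5 M or at five 10-fold dilutions for 48 h. Cells fixed with cold TCA (final 10%), stained with 0.4% SRB, and read at 515 nm. GI50 taken as 50% reduction in net protein increase versus time-zero and control plates.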
# U-251 = test: Cytotoxicity against human U251 cells assessed as cell growth at 10^-6 M after 48 hrs by SRB assay; settings: U-251, 48 h, read-out: Activity
# HL-60 = test: Cytotoxicity against human HL60 cells assessed as cell growth at 10^-5 M after 48 hrs by SRB assay; settings: HL-60, 48 h, read-out: Activity
# Method in brief: (§3)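 NCI-60 five-dose screen. Cells were grown in RPMI 1640 with 5% FBS and seeded at 5000–40,000 cells/well according to doubling time. They were pre-incubated 24 h at 37 °C in 5% CO₂, and time-zero (Tz) plates were TCA-fixed at drug addition. Five 10-fold dilutions of DMSO stock were applied for 48 h. Read-out was SRB staining, 515 nm absorbance, with percent growth calculated versus Tz and untreated control.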
# CCRF-CEM [3] = test: Cytotoxicity against human CCRF-CEM cells assessed as cell growth at 10^-5 M after 48 hrs by SRB assay; settings: read-out: Activity; method in brief: as §1
# HOP-92 = test: Cytotoxicity against human HOP92 cells assessed as cell growth at 10^-5 M after 48 hrs by SRB assay; settings: HOP-92, 48 h, read-out: Activity; method in brief: as §3
# A549 = test: Cytotoxicity against human A549 cells assessed as cell growth at 10^-5 M after 48 hrs by SRB assay; settings: A549, 48 h, read-out: Activity; method in brief: as §1
# OVCAR-5 = test: Cytotoxicity against human OVCAR5 cells assessed as cell growth at 10^-4 M after 48 hrs by SRB assay; settings: OVCAR-5, 48 h, read-out: Activity
# HCC 2998 = test: Cytotoxicity against human HCC2998 cells assessed as cell growth at 10^-8 M after 48 hrs by SRB assay; settings: HCC 2998, 48 h, read-out: Activity; method in brief: as §3
# [4] = Cytotoxicity against human […] cells assessed as cell growth at 10^-5 M after 48 hrs by SRB assay; settings: RPMI8266, 48 h, read-out: Activity
# BT-549 = test: Cytotoxicity against human BT549 cells assessed as cell growth at 10^-8 M after 48 hrs by SRB assay; settings: BT-549, 48 h, read-out: Activity; method in brief: as §1
# SF-295 [5] = test: Cytotoxicity against human SF295 cells assessed as cell growth at 10^-5 M after 48 hrs by SRB assay; settings: SF-295, 48 h, read-out: Activity
# NCI-H226 = test: Cytotoxicity against human NCI-H226 cells assessed as cell growth at 10^-5 M after 48 hrs by SRB assay; settings: NCI-H226, 48 h, read-out: Activity
# SNB-19 = test: Cytotoxicity against human SNB19 cells assessed as cell growth at 10^-4 M after 48 hrs by SRB assay; settings: SNB-19, 48 h, read-out: Activity
# M14 = test: Cytotoxicity against human M14 cells assessed as cell growth at 10^-5 M after 48 hrs by SRB assay; settings: M14, 48 h, read-out: Activity
# [6] = Growth inhibition of human Hs 578T cells after 48 hrs by SRB assay; method in brief: as §2
# SF-295 [7] = test: Cytotoxicity against human SF295 cells assessed as cell growth at 10^-4 M after 48 hrs by SRB assay; settings: SF-295, 48 h, read-out: Activity
# UACC-257 = test: Growth inhibition of human UACC257 cells after 48 hrs by SRB assay; settings: UACC-257, 48 h; for CC50: read-out: LC50 (the source's name); method in brief: as §2
# SR = test: Cytotoxicity against human SR cells assessed as cell growth at 10^-5 M after 48 hrs by SRB assay; settings: read-out: Activity
# MCF7 = test: Cytotoxicity against human MCF7 cells assessed as cell growth at 10^-8 M after 48 hrs by SRB assay; settings: MCF7, 48 h, read-out: Activity
# NCI-H460 [8] = test: Growth inhibition of human NCI-H460 cells after 48 hrs by SRB assay; settings: NCI-H460, 48 h; for CC50: read-out: LC50 (the source's name); method in brief: as §2
# CCRF-CEM [9] = test: Cytotoxicity against human CCRF-CEM cells assessed as cell growth at 10^-8 M after 48 hrs by SRB assay; settings: read-out: Activity; method in brief: as §1
# HCT-15 [10] = test: Cytotoxicity against human HCT15 cells assessed as cell growth at 10^-6 M after 48 hrs by SRB assay; settings: HCT-15, 48 h, read-out: Activity; method in brief: as §3
Compound,growth at 100 µM (NCI-H460 [1]) [%],growth at 100 µM (A498) [%],growth at 10 µM (KM12) [%],GI50 (COLO) [µM],LC50 (COLO) [µM],TGI (COLO) [µM],growth at 0.01 µM (SK-OV-3) [%],growth at 1 µM (SNB-75) [%],growth at 10 µM (LOX IMVI) [%],GI50 (HCT-15 [2]) [µM],TGI (HCT-15 [2]) [µM],CC50 (HCT-15 [2]) [µM],growth at 1 µM (U-251) [%],growth at 10 µM (HL-60) [%],growth at 10 µM (CCRF-CEM [3]) [%],growth at 10 µM (HOP-92) [%],growth at 10 µM (A549) [%],growth at 100 µM (OVCAR-5) [%],growth at 0.01 µM (HCC 2998) [%],growth at 10 µM [4] [%],further results
COc1ccc(-c2nn3cc(-c4ccc(O)cc4O)nc3s2)cc1,2,-37,21,5.82,> 100,36.8,102,33,4,5.13,> 100,> 100,77,33,40,-33,2,2,98,10,growth at 0.01 µM (BT-549): 94%; growth at 10 µM (SF-295 [5]): 3%; growth at 10 µM (NCI-H226): -11%; growth at 100 µM (SNB-19): 1%; growth at 10 µM (M14): 17%; GI50 [6]: 1.92 µM; LC50 (concentration killing 50% of starting cells) [6]: > 100 µM; TGI [6]: 9.27 µM; growth at 100 µM (SF-295 [7]): -13%; GI50 (UACC-257): 4.98 µM; TGI (UACC-257): 76.4 µM; CC50 (UACC-257): > 100 µM; growth at 10 µM (SR): 6%; growth at 0.01 µM (MCF7): 92%; GI50 (NCI-H460 [8]): 2.02 µM; CC50 (NCI-H460 [8]): > 100 µM; growth at 0.01 µM (CCRF-CEM [9]): 98%; growth at 1 µM (HCT-15 [10]): 93%
COc1ccc(-c2nn3cc(-c4cccc(N)c4)nc3s2)cc1,-31,-67,37,7.08,86,26.7,97,52,26,5.26,> 100,> 100,95,19,10,-25,36,-23,98,6,growth at 0.01 µM (BT-549): 102%; growth at 10 µM (SF-295 [5]): 24%; growth at 10 µM (NCI-H226): 16%; growth at 100 µM (SNB-19): 7%; growth at 10 µM (M14): 34%; GI50 [6]: 2.33 µM; LC50 (concentration killing 50% of starting cells) [6]: > 100 µM; TGI [6]: 23.3 µM; growth at 100 µM (SF-295 [7]): -27%; GI50 (UACC-257): 17.3 µM; TGI (UACC-257): > 100 µM; CC50 (UACC-257): > 100 µM; growth at 10 µM (SR): 26%; growth at 0.01 µM (MCF7): 86%; GI50 (NCI-H460 [8]): 3.36 µM; TGI (NCI-H460 [8]): 28.9 µM; CC50 (NCI-H460 [8]): > 100 µM; growth at 0.01 µM (CCRF-CEM [9]): 96%; growth at 1 µM (HCT-15 [10]): 86%
